Converted amounts (≈) assume the structure as drawn.
Tests used:
[1] = Therapeutic index, ratio of TC50 for mouse RAW264.7 cells to EC50 for Leishmania infantum zymodeme MON-1 axenic amastigotes; conditions: read-out: TI
Method in brief: (§1)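 Index calculated as TC50 on RAW 264.7 macrophages (MTT assay) divided by EC50 on L. infantum promastigotes or axenic amastigotes, using the same incubation time (24 or 48 h) for both.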

[2] = Cytotoxicity against mouse RAW264.7 cells after 48 hrs by MTT assay; assay type: cell-based; conditions: read-out: TC50
Method in brief: (§2)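 RAW 264.7 cells in RPMI 1640 with L-glutamine, 10% FBS and penicillin/streptomycin, seeded at 1×10^5 cells/well and left to adhere overnight at 37 °C, 5% CO2. Compounds at 10, 50 and 100 µg/mL, 37 °C. MTT (5 mg/mL) added for 4 h, formazan dissolved in DMSO, A540 read. Survival expressed as percent of untreated control, in triplicate. TC50 taken as the 50% macrophage-death concentration.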

[3] = Therapeutic index, ratio of TC50 for mouse RAW264.7 cells to EC50 for Leishmania infantum zymodeme MON-1 axenic amastigotes after 48 hrs; conditions: read-out: TI; method in brief: as §1
Leishmania infantum [4] = assay: Antileishmanial activity against Leishmania infantum zymodeme MON-1 promastigotes assessed as parasite survival after 48 hrs; assay type: functional, organism-based; conditions: zymodeme MON-1, 48 h
Method in brief: (§3)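 Log-phase promastigotes from 26 °C Schneider's Drosophila medium with 10% heat-inactivated FCS, pH 7.2, adjusted to 5×10^6 parasites/mL. Compounds in DMSO (≤1% v/v) at 10–100 µg/mL, incubated at 26 °C. Surviving promastigotes counted in a Neubauer chamber and compared with drug-free controls.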

[5] = Therapeutic index, ratio of TC50 for mouse RAW264.7 cells to EC50 for Leishmania infantum zymodeme MON-1 promastigotes after 24 hrs; conditions: read-out: TI; method in brief: as §1
[6] = Cytotoxicity against mouse RAW264.7 cells after 24 hrs by MTT assay; assay type: cell-based; conditions: read-out: TC50; method in brief: as §2
Leishmania infantum [7] = assay: Antileishmanial activity against Leishmania infantum zymodeme MON-1 axenic amastigotes assessed as parasite survival after 24 hrs; assay type: functional, organism-based; conditions: zymodeme MON-1, 24 h
Method in brief: (§4)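 Axenic amastigotes grown cell-free at 37 °C, 5% CO2 in MAA/20 (modified medium 199 with Hank's salts, tryptocasein, glucose, glutamine, NaHCO3, hemin, 25 mM HEPES, pH 6.5, 20% heat-inactivated FBS). Compounds in DMSO (≤1% v/v) at 10–100 µg/mL, 37 °C. Viability read after TO-PRO-3 staining (10 min, room temperature) by ImageStream imaging cytometry, ≥10,000 events per sample.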

Leishmania infantum [8] = assay: Antileishmanial activity against Leishmania infantum zymodeme MON-1 promastigotes assessed as parasite survival after 24 hrs; assay type: functional, organism-based; conditions: zymodeme MON-1, 24 h; method in brief: as §3
[9] = Therapeutic index, ratio of TC50 for mouse RAW264.7 cells to EC50 for Leishmania infantum zymodeme MON-1 promastigotes after 48 hrs; conditions: read-out: TI; method in brief: as §1
Leishmania infantum [10] = assay: Antileishmanial activity against Leishmania infantum zymodeme MON-1 axenic amastigotes assessed as parasite survival after 48 hrs; assay type: functional, organism-based; conditions: zymodeme MON-1, 48 h; method in brief: as §4
Leishmania infantum [11] = assay: Antileishmanial activity against Leishmania infantum zymodeme MON-1 promastigotes assessed as parasite survival at 10 to 100 ug/ml after 48 hrs; assay type: functional; method in brief: as §3

Compound | selectivity ratio [1] | CC50 at 48 h [2] | selectivity ratio at 48 h [3] | EC50 (Leishmania infantum [4]) | EC95 (Leishmania infantum [4]) | selectivity ratio at 24 h [5] | CC50 at 24 h [6] | EC50 (Leishmania infantum [7]) | EC95 (Leishmania infantum [7]) | EC50 (Leishmania infantum [8]) | EC95 (Leishmania infantum [8]) | selectivity ratio at 48 h [9] | EC50 (Leishmania infantum [10]) | EC95 (Leishmania infantum [10]) | Activity (Leishmania infantum [11])
O=C(CC(c1ccc(Cl)cc1)C1C(=O)Nc2ccccc21)c1ccccc1 (configuration not stated) | 2 | 35 µg/mL (≈ 93.1 µM) | 3.5 | 11.5 µg/mL (≈ 30.6 µM) | 73.6 µg/mL (≈ 196 µM) | 1.8 | 36.9 µg/mL (≈ 98.2 µM) | 18.5 µg/mL (≈ 49.2 µM) | 74 µg/mL (≈ 197 µM) | 19.7 µg/mL (≈ 52.4 µM) | 76.5 µg/mL (≈ 204 µM) | 3 | 10.1 µg/mL (≈ 26.9 µM) | 70.2 µg/mL (≈ 187 µM) | 
COc1ccc([C@H](CC(=O)c2ccccc2)[C@H]2C(=O)Nc3ccccc32)cc1 (relative stereo) | 1.7 | 35.4 µg/mL (≈ 95.3 µM) | 2.7 | 14.2 µg/mL (≈ 38.2 µM) | 74 µg/mL (≈ 199 µM) | 1.3 | 41 µg/mL (≈ 110 µM) | 24.2 µg/mL (≈ 65.2 µM) | 75.4 µg/mL (≈ 203 µM) | 29.7 µg/mL (≈ 80 µM) | 78.5 µg/mL (≈ 211 µM) | 2.5 | 13.1 µg/mL (≈ 35.3 µM) | 71.2 µg/mL (≈ 192 µM) | 
O=C(CC(c1cccc(Cl)c1)C1C(=O)Nc2ccccc21)c1ccccc1 (configuration not stated) | 6.3 | 116 µg/mL (≈ 309 µM) | 9.3 | 13.2 µg/mL (≈ 35.1 µM) | 74 µg/mL (≈ 197 µM) | 6.1 | 193 µg/mL (≈ 514 µM) | 30.5 µg/mL (≈ 81.1 µM) | 80.2 µg/mL (≈ 213 µM) | 31.6 µg/mL (≈ 84.1 µM) | 85.5 µg/mL (≈ 227 µM) | 8.8 | 12.5 µg/mL (≈ 33.3 µM) | 71.5 µg/mL (≈ 190 µM) | 
O=C(/C=C/c1ccccc1)c1ccccc1 [CHALCONE] | 5.5 | 30.7 µg/mL (≈ 147 µM) | 23.7 | 1.5 µg/mL (≈ 7.2 µM) | 71.1 µg/mL (≈ 341 µM) | 4.9 | 28.1 µg/mL (≈ 135 µM) | 5.1 µg/mL (≈ 24.5 µM) | 79.5 µg/mL (≈ 382 µM) | 5.7 µg/mL (≈ 27.4 µM) | 83.5 µg/mL (≈ 401 µM) | 20.1 | 1.3 µg/mL (≈ 6.24 µM) | 69.9 µg/mL (≈ 336 µM) | 
COc1ccc([C@@H]2CC(=O)C[C@@H](c3ccc(OC)cc3)C23C(=O)Nc2ccccc23)cc1 | 3.8 | 51 µg/mL (≈ 119 µM) | 3.4 | 16.2 µg/mL (≈ 37.9 µM) | 75.2 µg/mL (≈ 176 µM) | 3.3 | 80.5 µg/mL (≈ 188 µM) | 21 µg/mL (≈ 49.1 µM) | 79.3 µg/mL (≈ 185 µM) | 23.9 µg/mL (≈ 55.9 µM) | 82.4 µg/mL (≈ 193 µM) | 3.1 | 15.1 µg/mL (≈ 35.3 µM) | 74.8 µg/mL (≈ 175 µM) | >74%
O=C1C[C@@H](c2ccc(Cl)cc2)C2(C(=O)Nc3ccccc32)[C@H](c2ccc(Cl)cc2)C1 | 2.1 | 21.3 µg/mL (≈ 48.8 µM) | 4.4 | 5.1 µg/mL (≈ 11.7 µM) | 72.1 µg/mL (≈ 165 µM) | 1.8 | 44 µg/mL (≈ 101 µM) | 21 µg/mL (≈ 48.1 µM) | 75.2 µg/mL (≈ 172 µM) | 23.4 µg/mL (≈ 53.6 µM) | 77.1 µg/mL (≈ 177 µM) | 4.2 | 4.9 µg/mL (≈ 11.2 µM) | 69.9 µg/mL (≈ 160 µM) | >74%
O=C(C[C@@H](c1ccccc1)[C@H]1C(=O)Nc2ccccc21)c1ccccc1 (relative stereo) | 4.7 | 66.6 µg/mL (≈ 195 µM) | 11.2 | 6.3 µg/mL (≈ 18.5 µM) | 72.1 µg/mL (≈ 211 µM) | 4.4 | 71.6 µg/mL (≈ 210 µM) | 15.3 µg/mL (≈ 44.8 µM) | 75.6 µg/mL (≈ 221 µM) | 16.2 µg/mL (≈ 47.5 µM) | 77.8 µg/mL (≈ 228 µM) | 10.6 | 5.9 µg/mL (≈ 17.3 µM) | 69.4 µg/mL (≈ 203 µM) | 
C[C@@H]1[C@H](O)[C@@H](C)/C=C/C=C/C=C/C=C/C=C/C=C/C=C/[C@H](O[C@@H]2O[C@H](C)[C@@H](O)[C@H](N)[C@@H]2O)C[C@@H]2O[C@](O)(C[C@@H](O)C[C@@H](O)[C@H](O)CC[C@@H](O)C[C@@H](O)CC(=O)O[C@H]1C)C[C@H](O)[C@H]2C(=O)O [AMPHOTERICIN B] | 39.1 | 3.1 µg/mL (≈ 3.35 µM) | 8.2 | 0.4 µg/mL (≈ 0.433 µM) | 3.9 µg/mL (≈ 4.22 µM) | 35.1 | 19.6 µg/mL (≈ 21.2 µM) | 0.5 µg/mL (≈ 0.541 µM) | 3.9 µg/mL (≈ 4.22 µM) | 0.55 µg/mL (≈ 0.595 µM) | 3.9 µg/mL (≈ 4.22 µM) | 8.2 | 0.4 µg/mL (≈ 0.433 µM) | 3.4 µg/mL (≈ 3.68 µM) | 
Cc1ccc([C@@H]2CC(=O)C[C@@H](c3ccc(C)cc3)C23C(=O)Nc2ccccc23)cc1 | 10.6 | 38.6 µg/mL (≈ 97.6 µM) | 20.3 | 2 µg/mL (≈ 5.06 µM) | 71.4 µg/mL (≈ 181 µM) | 10.2 | 62.8 µg/mL (≈ 159 µM) | 5.9 µg/mL (≈ 14.9 µM) | 69.4 µg/mL (≈ 175 µM) | 6.1 µg/mL (≈ 15.4 µM) | 72.1 µg/mL (≈ 182 µM) | 18.7 | 1.9 µg/mL (≈ 4.8 µM) | 69.9 µg/mL (≈ 177 µM) | >74%
Cc1ccc([C@H](CC(=O)c2ccccc2)[C@H]2C(=O)Nc3ccccc32)cc1 (relative stereo) | 1.6 | 67.6 µg/mL (≈ 190 µM) | 1.3 | 51.6 µg/mL (≈ 145 µM) | 96 µg/mL (≈ 270 µM) | 1.5 | 93.3 µg/mL (≈ 262 µM) | 60.1 µg/mL (≈ 169 µM) | 99.5 µg/mL (≈ 280 µM) | 62 µg/mL (≈ 174 µM) | 111 µg/mL (≈ 312 µM) | 1.3 | 48.4 µg/mL (≈ 136 µM) | 94.3 µg/mL (≈ 265 µM) | 
O=C1C[C@@H](c2ccccc2)C2(C(=O)Nc3ccccc32)[C@H](c2ccccc2)C1 | 3.1 | 65.2 µg/mL (≈ 177 µM) | 11.4 | 6.9 µg/mL (≈ 18.8 µM) | 73.2 µg/mL (≈ 199 µM) | 2.9 | 88.8 µg/mL (≈ 242 µM) | 28.5 µg/mL (≈ 77.6 µM) | 78.3 µg/mL (≈ 213 µM) | 29.8 µg/mL (≈ 81.1 µM) | 86.1 µg/mL (≈ 234 µM) | 9.4 | 5.7 µg/mL (≈ 15.5 µM) | 74.1 µg/mL (≈ 202 µM) | >74%
O=C1Cc2ccccc2N1 [OXINDOLE] | 0.6 | 154 µg/mL (≈ 1160 µM) | 2.2 | 72.4 µg/mL (≈ 544 µM) | 146 µg/mL (≈ 1100 µM) | 0.5 | 126 µg/mL (≈ 945 µM) | 199 µg/mL (≈ 1490 µM) | 430 µg/mL (≈ 3230 µM) | 232 µg/mL (≈ 1750 µM) | 447 µg/mL (≈ 3360 µM) | 2.1 | 69.5 µg/mL (≈ 522 µM) | 136 µg/mL (≈ 1020 µM) | 
